Laboratory results: ChEMBL document CHEMBL1134785, “Synthesis and biological evaluation of prostaglandin-F alkylphosphinic acid derivatives as bone anabolic agents for the treatment of osteoporosis” (J Med Chem, 2001)

Legend:
[1] = system: Rattus norvegicus; assay: Bone Volume /Tissue Volume (%)measured using micro Computed Tomography(CT) after a dose of 6000 ug/kg in Vertebral Bone; format: functional
How it was run: (§1)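 Micro-CT of the fifth lumbar vertebra, measuring cancellous bone volume and architecture. Rats were 6 months old, OVX 60 days before treatment, then dosed daily for 60 days. Test-agent doses were 10–3000 µg/kg, given as a once-daily subcutaneous injection; 6 mg/kg/day was given to the positive-control group. Groups were compared with vehicle by ANOVA plus LSD test.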

[2] = system: Rattus norvegicus; assay: Bone Volume /Tissue Volume (%)measured Histomorphometrically after a dose of 6000 ug/kg in proximal tibial metaphysis; format: functional
How it was run: (§2)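 Proximal tibial metaphysis, 1 to 4 mm distal to the growth plate–metaphyseal junction, assessed by histomorphometry in 6-month-old female rats. Rats were ovariectomized (OVX) 60 days before dosing, then given daily injections for 60 days. Fluorochrome labels were xylenol orange 90 mg/kg before treatment and calcein 10 mg/kg at 14 and 4 days before sacrifice. Groups were compared with vehicle by ANOVA plus LSD test.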

[3] = system: Rattus norvegicus; assay: Directly measured thickness measured using micro Computed Tomography(CT) after a dose of 6000 ug/kg in Vertebral Bone; format: functional; how it was run: as §1
[4] = system: Rattus norvegicus; assay: Connectivity density measured using micro Computed Tomography(CT) after a dose of 6000 ug/kg in Vertebral Bone; format: functional; how it was run: as §1
[5] = system: Rattus norvegicus; assay: Derived trabecular no measured using micro Computed Tomography(CT) after a dose of 6000 ug/kg in Vertebral Bone; format: functional, Trabecula; how it was run: as §1
[6] = system: Rattus norvegicus; assay: Tissue area measured Histomorphometrically after a dose of 6000 ug/kg in Tibial Diaphysis; format: functional
How it was run: (§3)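 A positive-control group of ovariectomized rats was injected daily at 6 mg/kg/day for 60 days, starting 60 days after surgery. Xylenol orange (90 mg/kg) was given before treatment and calcein (10 mg/kg) 14 and 4 days before sacrifice. Tibiae were read by fluorescent-light histomorphometry.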

[7] = system: Rattus norvegicus; assay: Bone Formation rate/bone measured Histomorphometrically after a dose of 6000 ug/kg in proximal tibial metaphysis; format: functional; how it was run: as §2
[8] = system: Rattus norvegicus; assay: Marrow area measured Histomorphometrically after a dose of 6000 ug/kg in Tibial Diaphysis; format: functional
[9] = system: Rattus norvegicus; assay: Bone Formation rate/tissue vol measured Histomorphometrically after a does of 6000 ug/kg in proximal tibial metaphysis; format: functional; how it was run: as §2
[10] = system: Rattus norvegicus; assay: Mineral apposition measured Histomorphometrically after a dose of 6000 ug/kg in proximal tibial metaphysis; format: functional
How it was run: (§4)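 Positive-control arm: rats ovariectomized at six months, then from day 60 given PGE2 at 6 mg/kg/day for 60 days. Labels were xylenol orange 90 mg/kg before treatment and calcein 10 mg/kg 14 and 4 days before sacrifice. The tibia was read by fluorescent-light histomorphometry; metaphysis region 1–4 mm distal to the growth plate junction.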

[11] = system: Rattus norvegicus; assay: Trabecular thickness measured Histomorphometrically after a dose of 6000 ug/kg in proximal tibial metaphysis; format: functional, Trabecula
How it was run: (§5)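 A positive-control group of ovariectomized rats was injected daily at 6 mg/kg/day for 60 days, beginning 60 days post-surgery. Fluorochrome labels were xylenol orange (90 mg/kg) before treatment and calcein (10 mg/kg) 14 and 4 days before sacrifice. Histomorphometry covered the proximal tibial metaphysis 1-4 mm below the growth plate-metaphyseal junction.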

[12] = system: Rattus norvegicus; assay: Endosteal eroded surface measured Histomorphometrically after a dose of 6000 ug/kg in Tibial Diaphysis; format: functional
How it was run: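 Tibial histomorphometry in 6-month-old rats, OVX 60 days before treatment, then daily injection for 60 days. Vehicle was acetate-buffered saline with methylcellulose and polyoxyethylenesorbitan monooleate. Rats received xylenol orange 90 mg/kg before treatment and calcein 10 mg/kg at 14 and 4 days pre-sacrifice. Rats were killed by cardiac puncture under ketamine/xylazine. Groups were compared with vehicle by ANOVA plus LSD test.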

[13] = system: Rattus norvegicus; assay: Endosteal mineralizing surface measured Histomorphometrically after a does of 6000 ug/kg in Tibial Diaphysis; format: functional
[14] = system: Rattus norvegicus; assay: Mineralizing apposition measured Histomorphometrically after a dose of 6000 ug/kg in […]; format: functional
[15] = system: Rattus norvegicus; assay: Mineral surface/bone surface measured Histomorphometrically after a dose of 6000 ug/kg in proximal tibial metaphysis; format: functional; how it was run: as §4
[16] = system: Rattus norvegicus; assay: Derived trabecular thickness measured using micro Computed Tomography(CT) after a dose of 6000 ug/kg in Vertebral Bone; format: functional, Trabecula; how it was run: as §1
[17] = system: Rattus norvegicus; assay: Periosteal mineralizing surface measured Histomorphometrically after a does of 6000 ug/kg in Tibial Diaphysis; format: functional; how it was run: as §3
[18] = system: Rattus norvegicus; assay: Trabecular no measured Histomorphometrically after a dose of 6000 ug/kg in proximal tibial metaphysis; format: functional, Trabecula; how it was run: as §5

For `CCCCC[C@H](O)/C=C/[C@H]1[C@H](O)CC(=O)[C@@H]1C/C=C\CCCC(=O)O` [DINOPROSTONE], the Activity [1] was 43.79%, the Activity [2] was 11.65% and the Directly measured thickness [3] was 149 µm. For the same compound, the Connectivity density [4] was 47.81 mm**-3, the Derived trabecular number [5] was 4.6 1/mm and the Tissue area [6] was 5.22 mm. It also gave an Activity [7] of 394.7%, a Marrow area [8] of 0.76 mm and an Activity [9] of 45.62%. It also gave a Mineral apposition rate [10] of 1.19 µm/day, a Trabecular thickness [11] of 66.14 and an Endosteal eroded surface [12] of 0.79%. It also gave an Endosteal mineralizing surface [13] of 61.22%, a Mineralizing apposition rate [14] of 1.33 µm/day and an Activity [15] of 36.23%. For the same compound, the Derived trabecular thickness [16] was 95.1 µm, the Periosteal mineralizing surface [17] was 58.37% and the Trabecular no. [18] was 1.76.
